Data published in ChEMBL document CHEMBL1135550, “Highly potent geminal bisphosphonates. From pamidronate disodium (Aredia) to zoledronic acid (Zometa)” (J Med Chem, 2002).

Species on record: Mus musculus
Experiment: Inhibition of bone mineralization in the calvaria assay of mouse
Type: functional
Details: not given

SMILES | IC50 [µM]
Cc1cnc(NC(P(=O)(O)O)P(=O)(O)O)s1 | 15
CN(CCCc1ccccc1)CCC(O)(P(=O)(O)O)P(=O)(O)O | 4
CN(CCCOc1ccccc1)CCC(O)(P(=O)(O)O)P(=O)(O)O | 9
CN(CCc1ccccc1)CCC(O)(P(=O)(O)O)P(=O)(O)O | 30

Species on record: Mus musculus
Experiment: Inhibition of bone resorption in the calvaria assay of mouse
Type: functional
Details: not given

SMILES | IC50 [µM]
Cc1cnc(NC(P(=O)(O)O)P(=O)(O)O)s1 | 0.04
CN(CCCc1ccccc1)CCC(O)(P(=O)(O)O)P(=O)(O)O | 0.05
CN(CCCOc1ccccc1)CCC(O)(P(=O)(O)O)P(=O)(O)O | 0.04
CN(CCc1ccccc1)CCC(O)(P(=O)(O)O)P(=O)(O)O | 0.02

Test system: Rattus norvegicus
Experiment: Effective dose after subcutaneous administration to TPTX rats for 50% reduction of hypercalcemia
Type: functional
Details: sc
Procedure, shortened: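 Young male rats (130-150 g) were thyroparathyroidectomized and allowed 4 days to recover, then fasting serum was sampled. Animals with serum Ca above 1.88 mM were discarded, and the rest were randomized into groups of 5. On days 5-8, 1,25(OH)2D3 (125 pmol/kg sc) was given with graded sc doses of bisphosphonate, and total serum calcium was measured. ED50 is the sc dose halving the hypercalcemia.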

SMILES | ED50 [mg/kg]
O=P(O)(O)C(O)(CCN1CCCCC1)P(=O)(O)O | 0.0056
O=P(O)(O)C(O)(Cc1c[nH]c(-c2ccccc2)n1)P(=O)(O)O | > 3
O=P(O)(O)C(O)(CCN1CCN(c2ccccc2)CC1)P(=O)(O)O | > 10
NCCCCC(O)(P(=O)(O)O)P(=O)(O)O | 0.02
CCCCc1cnc(NC(P(=O)(O)O)P(=O)(O)O)s1 | 0.0009
O=P(O)(O)C(N1CCCCC1)P(=O)(O)O | 0.8
O=P(O)(O)C(O)(CCN1CCCCCC1)P(=O)(O)O | 0.025
CCCN(CCCOc1ccccc1)CCC(O)(P(=O)(O)O)P(=O)(O)O | 0.01
Cn1ccnc1NC(P(=O)(O)O)P(=O)(O)O | 0.005
CNCCC(O)(P(=O)(O)O)P(=O)(O)O | ~0.015
Cc1ncn(CC(O)(P(=O)(O)O)P(=O)(O)O)c1C | 0.0015
CN(CCOc1ccc(Cl)cc1)CCC(O)(P(=O)(O)O)P(=O)(O)O | 0.0017
CN(C)CCC(P(=O)(O)O)P(=O)(O)O | 0.1
O=P(O)(O)C(O)(CCCCCN1CCCC1)P(=O)(O)O | 0.25
O=P(O)(O)C(Nc1nccn1Cc1ccccc1)P(=O)(O)O | 0.075
CN(C)C(P(=O)(O)O)P(=O)(O)O | > 3
O=P(O)(O)C(O)(CCCN1CCC(c2ccccc2)CC1)P(=O)(O)O | 0.1
Cc1cnc(NC(P(=O)(O)O)P(=O)(O)O)s1 | 0.0015
O=P(O)(O)C(N1CCCC1)P(=O)(O)O | > 2
O=P(O)(O)C(O)(CCn1ccnc1)P(=O)(O)O | 0.045
CN(CCCSc1ccccc1)CCC(O)(P(=O)(O)O)P(=O)(O)O | 0.00033
CN(CCCCCCc1ccccc1)CCC(O)(P(=O)(O)O)P(=O)(O)O | 1.5
CN(CCCc1ccccc1)CCC(O)(P(=O)(O)O)P(=O)(O)O | 0.001

SMILES | ED50 [mg/kg]
CCCCN(CCCOc1ccccc1)CCC(O)(P(=O)(O)O)P(=O)(O)O | 0.5
O=P(O)(O)C(O)(CCN1CCCCCCC1)P(=O)(O)O | > 0.3
O=P(O)(O)C(O)(C1CCNCC1)P(=O)(O)O | ~2.5
CCc1cnc(NC(P(=O)(O)O)P(=O)(O)O)s1 | 0.0015
CN(C)CCC(O)(P(=O)(O)O)P(=O)(O)O [OLPADRONIC ACID] | 0.012
COc1ccc(OCCCN(C)CCC(O)(P(=O)(O)O)P(=O)(O)O)cc1 | 0.0012
CN(CCCCc1ccccc1)CCC(O)(P(=O)(O)O)P(=O)(O)O | 0.0004
O=P(O)(O)C(O)(Cc1nccn1Cc1ccccc1)P(=O)(O)O | 0.025
CN(CCCc1ccc(Cl)cc1)CCC(O)(P(=O)(O)O)P(=O)(O)O | 0.0007
O=P(O)(O)C(Nc1ncc(CCc2ccccc2)s1)P(=O)(O)O | 0.0027
O=P(O)(O)C(O)(CCN1CCC(c2ccc(Cl)cc2)C1)P(=O)(O)O (stereo unspecified) | 0.0035
O=P(O)(O)C(O)(CCNCCCc1ccccc1)P(=O)(O)O | 0.02
O=P(O)(O)C(O)(Cn1cncn1)P(=O)(O)O | 0.6
CN1CCN(CCC(O)(P(=O)(O)O)P(=O)(O)O)CC1 | ~0.4
O=P(O)(O)C(O)(C1CCCNC1)P(=O)(O)O (stereo unspecified) | 0.25
CN(CCCOc1ccccc1)CCCC(O)(P(=O)(O)O)P(=O)(O)O | 0.1
O=P(O)(O)C(O)(CCNCCCOc1ccccc1)P(=O)(O)O | 0.0012
O=P(O)(O)C(O)(CCNCCCCc1ccccc1)P(=O)(O)O | 0.001
CN(CCCOc1ccc(Cl)cc1)CCC(O)(P(=O)(O)O)P(=O)(O)O | 0.0013
O=P(O)(O)C(O)(CCc1c[nH]cn1)P(=O)(O)O | 0.02
CC(=O)NCCC(O)(P(=O)(O)O)P(=O)(O)O | > 1
CC(C)c1cnc(NC(P(=O)(O)O)P(=O)(O)O)s1 | 0.2
O=P(O)(O)C(N1CCCCCC1)P(=O)(O)O [N-(HEXAMETHYLENEIMINO)METHYLENEBISPHOSPHONIC ACID] | 0.04

SMILES | ED50 [mg/kg]
NCCCCCC(O)(P(=O)(O)O)P(=O)(O)O [NERIDRONIC ACID] | 0.06
CCN(CCCOc1ccccc1)CCC(O)(P(=O)(O)O)P(=O)(O)O | 0.02
O=P(O)(O)C(Cc1nccs1)P(=O)(O)O | 0.2
CCCCCN(C)CCC(O)(P(=O)(O)O)P(=O)(O)O [IBANDRONIC ACID] | 0.0011
CC(N)CC(O)(P(=O)(O)O)P(=O)(O)O (stereo unspecified) | 0.0034
O=P(O)(O)C(O)(CCN1CCCC1)P(=O)(O)O | 0.01
CN(C)CCC(N)(P(=O)(O)O)P(=O)(O)O [LIDADRONIC ACID] | > 0.2
CN(CCCCCCOc1ccccc1)CCC(O)(P(=O)(O)O)P(=O)(O)O | 7.5
O=P(O)(O)C(Nc1nc2ccccc2[nH]1)P(=O)(O)O | > 10
CC(CCc1ccccc1)NCCC(O)(P(=O)(O)O)P(=O)(O)O (stereo unspecified) | > 10
O=P(O)(O)C(O)(CCNCCc1ccccc1)P(=O)(O)O | 0.3
O=P(O)(O)C(Nc1ncc[nH]1)P(=O)(O)O | ~0.5
Cn1ccnc1CC(O)(P(=O)(O)O)P(=O)(O)O | 0.0006
O=P(O)(O)C(O)(CCN1CCC(c2ccccc2)C1)P(=O)(O)O (stereo unspecified) | 0.07
CN(CCCOc1ccccc1)CCC(O)(P(=O)(O)O)P(=O)(O)O | 0.0005
O=P(O)(O)C(O)(CCNCCCSc1ccccc1)P(=O)(O)O | 0.007
CCN(CC)CCC(O)(P(=O)(O)O)P(=O)(O)O | 0.003
O=P(O)(O)C(O)(C1CNC1)P(=O)(O)O | > 3
O=P(O)(O)C(O)(Cc1ncc[nH]1)P(=O)(O)O | 0.005
O=P(O)(O)C(O)(C1CCCCN1)P(=O)(O)O (stereo unspecified) | 0.05
NCC(O)(P(=O)(O)O)P(=O)(O)O | 0.15
CN(CCCOc1ccc(F)cc1)CCC(O)(P(=O)(O)O)P(=O)(O)O | 0.0006
O=P(O)(O)C(O)(CCCN1CCCC1)P(=O)(O)O | 0.025

SMILES | ED50 [mg/kg]
CCCCCN(C)C(C)CC(O)(P(=O)(O)O)P(=O)(O)O (stereo unspecified) | 0.065
O=P(O)(O)C(O)(Cn1cccn1)P(=O)(O)O | > 0.3
CCCc1cnc(NC(P(=O)(O)O)P(=O)(O)O)s1 | 0.002
CC(CC(O)(P(=O)(O)O)P(=O)(O)O)N(C)C (stereo unspecified) | 0.018
Cc1cccc(OCCCN(C)CCC(O)(P(=O)(O)O)P(=O)(O)O)c1 | 0.0017
CN(CCc1ccccc1)CCC(O)(P(=O)(O)O)P(=O)(O)O | 0.0014
O=P(O)(O)C(Nc1nc2ccccc2s1)P(=O)(O)O | > 3
CP(=O)(O)C(Nc1nccs1)P(C)(=O)O (stereo unspecified) | > 10
O=P(O)(O)C(O)(CCN1CCC(c2cccc(F)c2)CC1)P(=O)(O)O | 0.03
O=P(O)(O)C(O)(CCN1CCC(c2ccccc2)CC1)P(=O)(O)O | ~0.011
O=P(O)(O)C(O)(CCCCCN1CCC(c2ccccc2)CC1)P(=O)(O)O | > 0.3
Cc1csc(NC(P(=O)(O)O)P(=O)(O)O)n1 | 0.1
O=P(O)(O)C(O)(Cc1c[nH]cn1)P(=O)(O)O | 0.0003
Cc1[nH]cnc1CC(O)(P(=O)(O)O)P(=O)(O)O | 0.0015
O=P(O)(O)C(NC1CCCCCC1)P(=O)(O)O [INCADRONIC ACID] | 0.007
CN(CCCSc1ccc(Cl)cc1)CCC(O)(P(=O)(O)O)P(=O)(O)O | 0.0078
CN(CCCCOc1ccccc1)CCC(O)(P(=O)(O)O)P(=O)(O)O | 0.004
O=P(O)(O)C(O)(CCNCCSc1ccccc1)P(=O)(O)O | > 0.2
O=P(O)(O)C(Nc1nccs1)P(=O)(O)O | 0.005
CCCN(C)CCC(O)(P(=O)(O)O)P(=O)(O)O | 0.003
O=P(O)(O)C(Nc1ncc(-c2ccccc2)s1)P(=O)(O)O | > 1

Test system: not listed separately
Experiment: Therapeutic ratio comparing nephrotoxic potential versus bone antiresorptive potency (reciprocal of ED50 (TPTX assay) / the total urinary malate dehydrogenase excretion)
Type: ADME, tissue-based, Urine
Details: not given
Procedure, shortened: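 Rats received repeated sc injections, with saline-injected controls. Malate dehydrogenase was totalled in units over eight 24-h urine collections from the start of dosing. The ratio is the reciprocal of the TPTX hypercalcemia ED50 (mg/kg) divided by total urinary MDH units.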

SMILES | Therapeutic ratio
Cc1cnc(NC(P(=O)(O)O)P(=O)(O)O)s1 | 4.5
CN(CCCc1ccccc1)CCC(O)(P(=O)(O)O)P(=O)(O)O | 120
CN(CCCOc1ccccc1)CCC(O)(P(=O)(O)O)P(=O)(O)O | 84
CN(CCc1ccccc1)CCC(O)(P(=O)(O)O)P(=O)(O)O | 19

Test system: not listed separately
Experiment: Ratio of calvaria mineralization to calvaria bone resorption
Type: functional
Details: not given

SMILES | Ratio
Cc1cnc(NC(P(=O)(O)O)P(=O)(O)O)s1 | 375
CN(CCCc1ccccc1)CCC(O)(P(=O)(O)O)P(=O)(O)O | 80
CN(CCCOc1ccccc1)CCC(O)(P(=O)(O)O)P(=O)(O)O | 225
CN(CCc1ccccc1)CCC(O)(P(=O)(O)O)P(=O)(O)O | 1500
